These results are taken from ChEMBL document CHEMBL4823325, “Synthesis of Benzoazepine Derivatives via Azide Rearrangement and Evaluation of Their Antianxiety Activities” (ACS Med Chem Lett, 2021).

The source made the active and inactive calls. The rule behind the calls is not given here.

One data set has as its system HEK293. The experiment in a line: Cytotoxicity against human HEK293 cells assessed as reduction in cell viability measured after 24 hrs by MTT assay. Particulars: HEK293, 24 h. It is filed as cell-based. A general note: Tetrazolium dyes change colour on reduction, which living cells bring about.
Data set [1] has as its system Rattus norvegicus. The experiment in a line: Anxiolytic activity in restraint stress induced anxiety Wistar rat model assessed as increase in time spent in open arm at 2 mg/kg, po measured after 30 mins by elevated plus maze test. It counts as functional, organism-based. In outline: (§1)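 Rats were stressed by immobilization in a plastic restrainer for 2 h/day for 14 days. Test compounds were given at 2 mg/kg 30 min before the elevated plus maze, six rats per group. Read-outs were percent open arm entry, percent open arm time and anxiety index (higher index means more anxiety). Groups were compared with nonstressed vehicle and stressed vehicle groups.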

In data set [2] the test system is Rattus norvegicus. The experiment in a line: Anxiolytic activity in restraint stress induced anxiety Wistar rat model assessed as decrease in anxiety index at 2 mg/kg, po measured after 30 mins by elevated plus maze test. It is filed as functional, organism-based. Summed up: as §1
Data set [3] relates to Rattus norvegicus. The experiment in a line: Anxiolytic activity in restraint stress induced anxiety Wistar rat model assessed as increase in open arm entry at 2 mg/kg, po measured after 30 mins by elevated plus maze test. It is filed as functional, organism-based. Summed up: as §1
The test system of data set [4] is Rattus norvegicus. In words: Induction of hyperlocomotor activity in restraint stress induced anxiety Wistar rat model assessed as increase in total lines crossed at 2 mg/kg, po measured after 30 mins by open field test. It is filed as functional, organism-based. In outline:
(§2)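 Restraint stress was applied by immobilization in a plastic restrainer for 2 h/day over 14 days. Rats received 2 mg/kg 30 min before the open field test, six per group. Inner zone time was scored as the anxiety measure and the number of total lines crossed as locomotor activity. Groups were compared with nonstressed vehicle and stressed vehicle groups.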

For data set [5], the system named is Rattus norvegicus. In words: Anxiolytic activity in restraint stress induced anxiety Wistar rat model assessed as increase in time spent in inner zone at 2 mg/kg, po measured after 30 mins by open field test. It is filed as functional, organism-based. Summed up:
as §2

Data set [6] relates to Rattus norvegicus. In words: Anxiolytic activity in restraint stress induced anxiety Wistar rat model assessed as decrease in rearing behaviour at 2 mg/kg, po measured after 30 mins by open field test. It is filed as functional, organism-based. In outline: (§3)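 Open field test in rats stressed by immobilisation in a plastic restrainer for 2 h/day for 14 days, with non-stressed controls. Animals received 2 mg/kg acutely 30 min before testing, six rats per group. Readouts were inner zone time, outer zone time, total lines crossed (locomotion) and rearing (exploration).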

Data set [7] concerns Rattus norvegicus. The experiment in a line: Anxiolytic activity in restraint stress induced anxiety Wistar rat model assessed as decrease in time spent in outer zone at 2 mg/kg, po measured after 30 mins by open field test. It counts as functional, organism-based. In outline: as §3
Data set [8] can be described thus: Effect on locomotor activity in normal Wistar rat assessed as effect on total open arm entry at 2 mg/kg, po measured after 30 mins by elevated plus maze test. The conditions noted are these: in vivo, 0.5 h.

Usually IC50 stands for the midpoint of a concentration-inhibition curve. Turning to `COc1ccc2c(c1)Cc1ccc(OC)cc1NC2`, in the data set with HEK293, the IC50 was determined as 1.09 µM.

`COc1ccc2c(c1)Cc1cccc(F)c1NC2`: the half-maximal inhibitory concentration (IC50) in the data set with HEK293 worked out at 6.19 µM.

Regarding `COc1cc2c(c(OC)c1)CNc1ccccc1C2`, the concentration for half-maximal inhibition (IC50) in the data set on HEK293 stood at 6.44 µM.

On to `CN1C(=O)CN=C(c2ccccc2)c2cc(Cl)ccc21` [DIAZEPAM], for which, in the data set on HEK293, the IC50 came to 87.9 µM. In addition, the result in the data set with Rattus norvegicus [1], with Rattus norvegicus [2], in the data set on Rattus norvegicus [3], in the data set on Rattus norvegicus [4], in the data set with Rattus norvegicus [5] and in the data set on Rattus norvegicus [6] was Active. Moreover, in the data set on Rattus norvegicus [7], the outcome was Active.

With `COc1ccc2c(c1)Cc1ccccc1NC2`, in the data set with HEK293, the IC50 was found to be 65.7 µM. The result in the data set with Rattus norvegicus [1], with Rattus norvegicus [2], in the data set on Rattus norvegicus [3], in the data set on Rattus norvegicus [4] and with Rattus norvegicus [5] was Active. In [8], the Activity result is “Non-Toxic”.

For the compound `COc1ccc2c(c1)CCc1ccccc1NC2`, the IC50 in the data set on HEK293 is 14.1 µM.

As to `COc1ccc2c(c1)NCc1ccc(Oc3ccccc3)cc1C2`, the IC50 in the data set on HEK293 was determined as 2.12 µM.

`COc1ccc2c(c1)Cc1cc(Cl)ccc1NC2`: in the data set with HEK293, the IC50 amounted to 2.29 µM.

`COc1ccc2c(c1)Cc1cc3c(cc1NC2)OCO3`: the IC50 with HEK293 was found to be 14.5 µM.

For the compound `COc1ccc2c(c1)Cc1cc(F)ccc1NC2`, in the data set on HEK293, the concentration for half-maximal inhibition (IC50) came to 0.16 µM. In addition, the outcome with Rattus norvegicus [1], in the data set on Rattus norvegicus [2], in the data set with Rattus norvegicus [3], with Rattus norvegicus [4] and in the data set with Rattus norvegicus [5] was Active. The Activity entry in [8] is listed as “Non-Toxic”.

Regarding `COc1ccc2c(c1)Cc1ccc(Cl)cc1NC2`, in the data set on HEK293, the IC50 turned out to be 12.6 µM. Moreover, the result in the data set on Rattus norvegicus [1], in the data set with Rattus norvegicus [2], in the data set with Rattus norvegicus [3], in the data set with Rattus norvegicus [4] and with Rattus norvegicus [5] was Active. Besides, the Activity result in data set [8] is on record as “Non-Toxic”.

`Fc1cccc2c1NCc1ccc(Oc3ccccc3)cc1C2`: the half-maximal inhibitory concentration (IC50) in the data set on HEK293 was 13.7 µM. In addition, the result with Rattus norvegicus [1], with Rattus norvegicus [2], in the data set with Rattus norvegicus [3], in the data set with Rattus norvegicus [4] and with Rattus norvegicus [5] was Active. For the same compound, in data set [8], the Activity entry is “Non-Toxic”.

For the compound `Clc1ccc2c(c1)NCc1ccc(Oc3ccccc3)cc1C2`, in the data set with HEK293, the concentration for half-maximal inhibition (IC50) worked out at 14.2 µM. In addition, the result with Rattus norvegicus [1], with Rattus norvegicus [2], in the data set with Rattus norvegicus [3], in the data set on Rattus norvegicus [4] and in the data set with Rattus norvegicus [5] was Active. The Activity result in data set [8] was “Non-Toxic”.

As to `c1ccc(Oc2ccc3c(c2)Cc2ccccc2NC3)cc1`, in the data set on HEK293, the IC50 was determined as 4.43 µM.

On to `COc1ccc2c(c1)Cc1c(F)cccc1NC2`, for which the 50% inhibitory concentration (IC50) in the data set on HEK293 was found to be 0.77 µM.
